Reference: ChEMBL document CHEMBL5046273, “Development of a Novel, Small-Molecule Brain-Penetrant Histone Deacetylase Inhibitor That Enhances Spatial Memory Formation in Mice” (J Med Chem, 2022)
The source made the active and inactive calls. No cut-off for these calls is given here.

Tests used:
Histone deacetylase 2 [1] = target: T1, Histone deacetylase 2 (Homo sapiens, UniProt Q92769); assay: Inhibition of recombinant human full-length HDAC2 preincubated for 20 mins with DTT followed by enzyme addition and measured after 10 mins by Glo-luminescence assay
T1 sequence (Q92769 whole entry): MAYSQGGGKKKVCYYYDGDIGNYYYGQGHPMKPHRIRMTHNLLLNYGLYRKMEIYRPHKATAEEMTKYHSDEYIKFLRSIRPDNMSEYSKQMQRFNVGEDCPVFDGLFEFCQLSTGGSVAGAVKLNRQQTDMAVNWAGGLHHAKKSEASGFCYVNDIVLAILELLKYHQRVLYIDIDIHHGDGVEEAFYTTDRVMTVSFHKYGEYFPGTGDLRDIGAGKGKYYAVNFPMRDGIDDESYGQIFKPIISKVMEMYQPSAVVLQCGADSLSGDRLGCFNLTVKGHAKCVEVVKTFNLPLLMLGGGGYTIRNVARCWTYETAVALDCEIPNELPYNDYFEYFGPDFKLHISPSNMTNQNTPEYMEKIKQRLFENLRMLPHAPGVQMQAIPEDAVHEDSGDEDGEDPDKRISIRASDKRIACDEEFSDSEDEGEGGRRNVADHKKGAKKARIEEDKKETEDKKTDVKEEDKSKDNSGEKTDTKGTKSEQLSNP
Summary of the method: (§1)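 Compounds were serially diluted and incubated with enzyme for 10 min. HDAC-Glo I/II substrate/developer was then added, and luminescence read after 40 min at 23 °C. IC50 from four-parameter fits from two independent titrations, mean ± SD.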

Histone deacetylase 2 [2] = target: T1, Histone deacetylase 2; assay: Inhibition of recombinant human full-length HDAC2 incubated for 10 mins by Glo-luminescence assay; summary of the method: as §1
DU-145 = assay: Cytotoxicity against human DU-145 cells assessed as reduction in cell viability at 0.00125 to 100 uM incubated for 48 hrs by MTT assay; assay type: functional, cell-based; details: dose 0.00125-100 µM
Summary of the method: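 DU145 cells in DMEM with 10% FBS were seeded at 14 000 cells/well and allowed to adhere for 24 h. Test agents were diluted from 10 mM DMSO stocks (100, 50, 25 µM; 10, 5, 1.25 nM) and applied in triplicate for 48 h at 37 °C, 5% CO2, with DMSO as vehicle. Read-out was 250 µg/mL MTT for 4 h, DMSO solubilization, and A570 with 690 nm reference. Values normalized to DMSO.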

IC50 (Histone deacetylase 2 [1]) [µM] | IC50 (Histone deacetylase 2 [2]) [µM] | Structure (SMILES) | Activity (DU-145)
17 | 280 | CCCC[C@@H](NC(=O)CC(O)/C=C/CCSSCC/C=C/C(O)CC(=O)N[C@H](CCCC)C(=O)OC)C(=O)OC (some centres undefined) | 
28 | 140 | O=C(O)CC(O)/C=C/CCSSCC/C=C/C(O)CC(=O)O (centres undefined) | 
11 | 140 | CCCC[C@@H](NC(=O)CC(O)/C=C/CCSSCC/C=C/C(O)CC(=O)N[C@H](CCCC)C(=O)O)C(=O)O (some centres undefined) | 
25 | 105 | O=C(CC(O)/C=C/CCSSCC/C=C/C(O)CC(=O)Nc1ccccc1)Nc1ccccc1 (centres undefined) | inactive
